Drawing on ChEMBL document CHEMBL4229415, “Design, synthesis and biological evaluation of novel series of 2H-benzo[b][1,4]oxazin-3(4H)-one and 2H-benzo[b][1,4]oxazine scaffold derivatives as PI3Kα inhibitors” (Bioorg Med Chem, 2018), this text covers IC50, Ratio IC50 and inhibition for 20 compounds.

For one assay, the system named is MDA-MB-231. The experiment in a line: Antiproliferative activity against human MDA-MB-231 cells after 72 hrs by SRB assay. Format: functional, cell-based. The conditions noted are these: MDA-MB-231, 72 h. (In general: Sulforhodamine B stains cellular protein and so reports cell mass.)
A further assay concerns HCT-116. The experiment in a line: Antiproliferative activity against human HCT116 cells after 72 hrs by SRB assay. Format: functional, cell-based. The conditions noted are these: HCT-116, 72 h.
The next assay relates to SNU-638. The experiment in a line: Antiproliferative activity against human SNU638 cells after 72 hrs by SRB assay. Format: functional, cell-based. Conditions: SNU-638, 72 h.
The species named for assay [1] is Homo sapiens. The assay can be described thus: Selectivity ratio of IC50 for recombinant human PI3K-delta to IC50 for recombinant human PI3K-alpha. A digest of the protocol:
(§1)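 Ratios derived from isoform IC50 values obtained in the ADP-Glo lipid-kinase assay: each enzyme preincubated 15 min with compound and lipid substrate, reaction started with ATP (250 µM stock), 1 h at room temperature, luminescence read and IC50 fitted by normalized nonlinear regression.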

In assay [2] the target is Phosphatidylinositol 4,5-bisphosphate 3-kinase catalytic subunit gamma isoform (Homo sapiens, UniProt P48736). The assay can be described thus: Inhibition of recombinant human PI3K-gamma using PIP2:3PS as substrate preincubated for 15 mins followed by ATP addition measured after 1 hr by ADP-Glo assay. In short, it runs like this: (§2)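 Luminescent ADP-production readout (PI3K-Glo Class I kit). Enzymes p110α/p85α, p110β/p85α, p120γ or p110δ/p85α diluted in reaction buffer with lipid substrate, preincubated with serially diluted compound 15 min at room temperature. ADP-Glo reagent 40 min, then detection reagent 40 min. IC50 by normalized nonlinear dose-response fit.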
Chain of Phosphatidylinositol 4,5-bisphosphate 3-kinase catalytic subunit gamma isoform (P48736 whole entry, canonical isoform): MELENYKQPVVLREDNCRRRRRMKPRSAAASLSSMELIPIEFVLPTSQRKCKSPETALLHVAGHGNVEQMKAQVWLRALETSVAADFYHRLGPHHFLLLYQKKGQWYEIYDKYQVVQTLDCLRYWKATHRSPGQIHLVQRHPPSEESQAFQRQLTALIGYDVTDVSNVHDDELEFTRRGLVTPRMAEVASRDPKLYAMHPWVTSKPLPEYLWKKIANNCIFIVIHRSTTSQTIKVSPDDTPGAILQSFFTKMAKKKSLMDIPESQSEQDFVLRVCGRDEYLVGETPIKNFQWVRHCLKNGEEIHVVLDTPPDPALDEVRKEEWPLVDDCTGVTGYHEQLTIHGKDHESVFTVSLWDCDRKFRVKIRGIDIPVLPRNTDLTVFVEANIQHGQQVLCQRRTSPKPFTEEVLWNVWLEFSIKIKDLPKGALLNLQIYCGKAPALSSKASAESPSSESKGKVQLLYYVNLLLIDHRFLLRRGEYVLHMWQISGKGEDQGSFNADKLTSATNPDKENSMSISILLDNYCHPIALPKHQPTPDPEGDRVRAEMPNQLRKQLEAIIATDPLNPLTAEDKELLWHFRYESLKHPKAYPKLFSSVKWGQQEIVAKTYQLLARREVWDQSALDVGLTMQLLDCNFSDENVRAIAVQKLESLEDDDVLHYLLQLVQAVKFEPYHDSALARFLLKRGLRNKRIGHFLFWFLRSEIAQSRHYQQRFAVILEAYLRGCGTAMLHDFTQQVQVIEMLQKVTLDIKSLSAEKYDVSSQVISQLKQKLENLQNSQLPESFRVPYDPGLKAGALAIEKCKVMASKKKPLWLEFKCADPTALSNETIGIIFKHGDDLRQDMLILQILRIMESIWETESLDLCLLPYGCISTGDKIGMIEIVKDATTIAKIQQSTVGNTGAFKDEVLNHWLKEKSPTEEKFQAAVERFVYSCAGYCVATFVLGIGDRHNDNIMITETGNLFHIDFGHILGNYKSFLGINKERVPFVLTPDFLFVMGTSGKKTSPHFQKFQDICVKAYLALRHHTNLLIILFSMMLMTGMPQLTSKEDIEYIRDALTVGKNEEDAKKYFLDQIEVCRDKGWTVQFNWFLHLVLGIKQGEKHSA
For orientation: ADP-Glo first removes unused ATP, then detects ADP through luciferase.

The test system of another assay is MRC5. The assay can be described thus: Antiproliferative activity against human MRC5 cells after 72 hrs by SRB assay. Conditions: MRC5, 72 h. Format: cell-based. In short, it runs like this: (§3)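 Normal human cells (MRC5, HUVEC) exposed to graded compound concentrations for 72 h at 37 °C, 5% CO2, fixed with 10% TCA and stained by SRB. IC50 obtained by non-linear regression of percent growth against concentration.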

In a further assay the test system is HUVEC. The experiment in a line: Antiproliferative activity against HUVEC after 72 hrs by SRB assay. It counts as cell-based. The conditions noted are these: Homo sapiens. In short, it runs like this:
as §3

The species named for assay [3] is Homo sapiens. The assay can be described thus: Selectivity ratio of IC50 for recombinant human PI3K-gamma to IC50 for recombinant human PI3K-alpha. A digest of the protocol:
as §1

Assay [4] is filed under the species Homo sapiens. The assay can be described thus: Selectivity ratio of IC50 for recombinant human PI3K-beta to IC50 for recombinant human PI3K-alpha. In short, it runs like this:
as §1

Assay [5] concerns the target T1, Phosphatidylinositol 4,5-bisphosphate 3-kinase catalytic subunit alpha isoform (Homo sapiens, UniProt P42336). The experiment in a line: Inhibition of PI3K-alpha in human HCT116 cells assessed as reduction in Akt phosphorylation at Thr-308 residue by Western blot analysis. It counts as cell-based. In short, it runs like this:
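Equal protein amounts separated by 10% SDS-PAGE, transferred to PVDF, probed with the indicated antibodies; β-actin as internal control.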

Assay [6] concerns the target Phosphatidylinositol 4,5-bisphosphate 3-kinase catalytic subunit beta isoform (Homo sapiens, UniProt P42338). The assay can be described thus: Inhibition of recombinant human PI3K-beta using PIP2:3PS as substrate preincubated for 15 mins followed by ATP addition measured after 1 hr by ADP-Glo assay. A digest of the protocol:
as §2

In assay [7] the target is T2, Phosphatidylinositol 4,5-bisphosphate 3-kinase catalytic subunit delta isoform (Homo sapiens, UniProt O00329).
T2 sequence (O00329 whole entry): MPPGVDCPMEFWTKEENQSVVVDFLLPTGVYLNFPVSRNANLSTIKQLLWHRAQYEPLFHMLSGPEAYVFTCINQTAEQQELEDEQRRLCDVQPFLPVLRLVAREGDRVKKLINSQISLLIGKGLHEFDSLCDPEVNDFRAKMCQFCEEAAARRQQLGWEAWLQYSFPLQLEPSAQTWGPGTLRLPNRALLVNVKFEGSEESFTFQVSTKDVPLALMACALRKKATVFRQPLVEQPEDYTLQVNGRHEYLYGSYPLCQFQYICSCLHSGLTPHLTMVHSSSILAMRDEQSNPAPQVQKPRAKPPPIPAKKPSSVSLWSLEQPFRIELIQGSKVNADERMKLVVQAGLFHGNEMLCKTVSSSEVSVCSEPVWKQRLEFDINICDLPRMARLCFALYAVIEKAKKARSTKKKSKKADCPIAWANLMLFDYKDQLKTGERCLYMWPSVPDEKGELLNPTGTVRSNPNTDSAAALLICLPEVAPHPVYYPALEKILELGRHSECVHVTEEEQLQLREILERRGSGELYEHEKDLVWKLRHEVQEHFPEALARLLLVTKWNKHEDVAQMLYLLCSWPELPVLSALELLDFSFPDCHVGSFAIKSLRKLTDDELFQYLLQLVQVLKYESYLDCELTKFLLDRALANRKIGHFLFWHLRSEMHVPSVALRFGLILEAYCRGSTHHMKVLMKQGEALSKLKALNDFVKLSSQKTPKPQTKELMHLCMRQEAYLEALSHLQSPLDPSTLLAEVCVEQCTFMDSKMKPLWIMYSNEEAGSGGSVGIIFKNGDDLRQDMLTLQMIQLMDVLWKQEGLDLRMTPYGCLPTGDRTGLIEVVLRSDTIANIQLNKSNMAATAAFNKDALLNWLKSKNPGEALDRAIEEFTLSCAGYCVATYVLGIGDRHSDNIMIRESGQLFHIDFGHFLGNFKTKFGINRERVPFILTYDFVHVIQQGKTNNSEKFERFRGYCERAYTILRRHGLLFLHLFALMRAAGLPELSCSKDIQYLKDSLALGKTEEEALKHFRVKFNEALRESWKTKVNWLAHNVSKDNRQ
The assay can be described thus: Inhibition of recombinant human PI3K-delta using PIP2:3PS as substrate preincubated for 15 mins followed by ATP addition measured after 1 hr by ADP-Glo assay. In short, it runs like this:
as §2

The target in assay [8] is T1, Phosphatidylinositol 4,5-bisphosphate 3-kinase catalytic subunit alpha isoform. The experiment in a line: Inhibition of recombinant human PI3K-alpha using PIP2:3PS as substrate preincubated for 15 mins followed by ATP addition measured after 1 hr by ADP-Glo assay. In short, it runs like this: as §2

T1 sequence (P42336 whole entry, canonical isoform): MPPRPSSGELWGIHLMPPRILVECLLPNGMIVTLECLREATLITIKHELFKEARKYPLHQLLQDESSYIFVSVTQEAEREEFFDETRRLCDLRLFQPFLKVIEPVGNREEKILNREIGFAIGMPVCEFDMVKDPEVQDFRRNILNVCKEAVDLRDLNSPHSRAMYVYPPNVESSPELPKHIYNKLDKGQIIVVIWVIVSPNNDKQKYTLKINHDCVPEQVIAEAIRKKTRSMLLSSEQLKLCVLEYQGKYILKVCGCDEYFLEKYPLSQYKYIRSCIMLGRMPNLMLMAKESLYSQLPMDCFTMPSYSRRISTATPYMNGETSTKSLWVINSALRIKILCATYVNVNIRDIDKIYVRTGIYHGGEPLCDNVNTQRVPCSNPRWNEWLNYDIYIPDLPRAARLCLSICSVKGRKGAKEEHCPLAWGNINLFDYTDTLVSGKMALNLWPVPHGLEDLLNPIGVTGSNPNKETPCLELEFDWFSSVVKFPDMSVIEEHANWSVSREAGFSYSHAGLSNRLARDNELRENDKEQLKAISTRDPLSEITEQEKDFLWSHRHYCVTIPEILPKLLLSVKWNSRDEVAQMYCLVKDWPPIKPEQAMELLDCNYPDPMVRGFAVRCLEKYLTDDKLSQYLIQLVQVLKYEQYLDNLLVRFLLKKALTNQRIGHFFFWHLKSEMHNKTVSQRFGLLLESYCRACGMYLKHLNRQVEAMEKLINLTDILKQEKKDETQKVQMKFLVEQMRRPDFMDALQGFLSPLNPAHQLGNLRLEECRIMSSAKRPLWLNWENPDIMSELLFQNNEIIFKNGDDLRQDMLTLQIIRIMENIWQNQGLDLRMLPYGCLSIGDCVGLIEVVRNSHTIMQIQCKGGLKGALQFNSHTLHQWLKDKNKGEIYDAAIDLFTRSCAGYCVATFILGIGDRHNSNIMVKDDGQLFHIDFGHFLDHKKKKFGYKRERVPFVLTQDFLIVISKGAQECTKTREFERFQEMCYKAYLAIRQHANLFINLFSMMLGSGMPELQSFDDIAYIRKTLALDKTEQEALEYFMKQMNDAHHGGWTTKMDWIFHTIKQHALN
Chain of Phosphatidylinositol 4,5-bisphosphate 3-kinase catalytic subunit beta isoform (P42338 whole entry, canonical isoform): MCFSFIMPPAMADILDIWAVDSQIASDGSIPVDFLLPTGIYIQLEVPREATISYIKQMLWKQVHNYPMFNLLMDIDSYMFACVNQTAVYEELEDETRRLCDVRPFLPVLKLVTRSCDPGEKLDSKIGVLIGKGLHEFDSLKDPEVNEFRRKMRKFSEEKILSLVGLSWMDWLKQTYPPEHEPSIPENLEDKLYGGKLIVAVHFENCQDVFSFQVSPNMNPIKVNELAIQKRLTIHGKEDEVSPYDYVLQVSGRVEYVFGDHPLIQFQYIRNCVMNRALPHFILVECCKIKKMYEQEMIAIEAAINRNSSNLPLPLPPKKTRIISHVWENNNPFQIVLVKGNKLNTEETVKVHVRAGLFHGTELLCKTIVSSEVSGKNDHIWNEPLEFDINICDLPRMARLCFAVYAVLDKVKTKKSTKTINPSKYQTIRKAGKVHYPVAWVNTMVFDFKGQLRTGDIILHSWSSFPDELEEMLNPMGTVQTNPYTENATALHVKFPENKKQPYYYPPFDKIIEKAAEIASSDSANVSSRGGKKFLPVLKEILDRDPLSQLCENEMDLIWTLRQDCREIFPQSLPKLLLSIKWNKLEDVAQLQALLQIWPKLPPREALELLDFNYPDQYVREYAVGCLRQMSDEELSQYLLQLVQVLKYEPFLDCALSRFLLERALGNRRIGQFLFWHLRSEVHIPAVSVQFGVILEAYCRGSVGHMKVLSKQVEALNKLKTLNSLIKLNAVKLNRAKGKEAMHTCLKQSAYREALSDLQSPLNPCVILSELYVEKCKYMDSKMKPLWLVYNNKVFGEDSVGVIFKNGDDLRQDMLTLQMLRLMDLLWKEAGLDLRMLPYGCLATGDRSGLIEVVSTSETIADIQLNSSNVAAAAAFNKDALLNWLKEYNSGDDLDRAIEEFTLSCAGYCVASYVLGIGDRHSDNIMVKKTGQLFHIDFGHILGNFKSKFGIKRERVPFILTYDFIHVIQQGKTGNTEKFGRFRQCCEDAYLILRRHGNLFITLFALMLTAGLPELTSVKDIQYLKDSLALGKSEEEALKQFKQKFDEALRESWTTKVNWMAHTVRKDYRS

On to `CCCCS(=O)(=O)Nc1cc(-c2ccc3c(c2)N(CCCN2CCOCC2)C(=O)CO3)cnc1OC`, for which the IC50 (in general, the concentration that inhibits the measured activity by half) was 4.23 µM with MDA-MB-231, 4.62 µM with HCT-116 and 5.01 µM in the assay on SNU-638.
`COc1ncc(-c2ccc3c(c2)N=C(N2CCN(CCCO)CC2)CO3)cc1NS(=O)(=O)c1ccc(F)cc1F`: the IC50 came to 4.78 µM with MDA-MB-231, 3.26 µM with HCT-116 and 4.97 µM in the assay on SNU-638.
On to `COc1ncc(-c2ccc3c(c2)N(CCN2CCOCC2)C(=O)CO3)cc1NS(=O)(=O)c1ccc(F)cc1F`, for which the IC50 in the assay with MDA-MB-231 was found to be 1.82 µM; in the assay with HCT-116 it was 2.4 µM; in the assay on SNU-638, 2.38 µM.
As to `COc1ncc(-c2ccc3c(c2)N=C(N2CCN(CCO)CC2)CO3)cc1NS(=O)(=O)c1ccc(F)cc1F`, the IC50 in the assay with MDA-MB-231 came to 8.26 µM; in the assay with HCT-116 it was 6.18 µM; in the assay on SNU-638, 7.39 µM.
The matching figures for `COC(=O)CCN1CCN(C2=Nc3cc(-c4cnc(OC)c(NS(=O)(=O)c5ccc(F)cc5F)c4)ccc3OC2)CC1`: 22.8 µM, 18.6 µM and 24.9 µM.
On the same counts, the results for `COc1ncc(-c2ccc3c(c2)N(CCC(=O)N2CCOCC2)C(=O)CO3)cc1NS(=O)(=O)c1ccc(F)cc1F` are 3.26 µM, 3.18 µM and 5.77 µM.
The matching figures for `CCCCS(=O)(=O)Nc1cc(-c2ccc3c(c2)N(CCCN(CC)CC)C(=O)CO3)cnc1OC`: 13.8 µM, 14.6 µM and 17.6 µM.
The compound `Cn1c(=O)n(-c2ccc(C(C)(C)C#N)cc2)c2c3cc(-c4cnc5ccccc5c4)ccc3ncc21` [DACTOLISIB] returned an IC50 in the assay on MDA-MB-231 of 0.56 µM.
Regarding `CCCCS(=O)(=O)Nc1cc(-c2ccc3c(c2)N(CCN2CCOCC2)C(=O)CO3)cnc1OC`, the results for the IC50 in the assay on MDA-MB-231, in the assay with HCT-116 and with SNU-638 were 19.5 µM, 15.8 µM and 20.4 µM, respectively.
Consider `COc1ncc(-c2ccc3c(c2)N(CCCN2CCOCC2)C(=O)CO3)cc1NS(=O)(=O)c1ccc(F)cc1F`, for which the Ratio IC50 in the assay listed under Homo sapiens [1] was 15.9; in the assay listed under Homo sapiens [3], 7; in the assay listed under Homo sapiens [4] it was 14.3. The IC50 in assay [2] came to 0.185 µM; in the assay with MRC5, 32.8 µM; in the assay on HUVEC, 15.6 µM; in the assay on MDA-MB-231, 0.49 µM; in the assay on HCT-116 it was 0.58 µM; in assay [6], 0.382 µM. In addition, the IC50 turned out to be 0.425 µM in [7], 0.52 µM with SNU-638 and 0.0267 µM in [8]. For the same compound, the inhibition entry in assay [5] is “Dose-dependent effect”.
With `CCCCS(=O)(=O)Nc1cc(-c2ccc3c(c2)N(CCC(=O)N2CCOCC2)C(=O)CO3)cnc1OC`, the IC50 came to 43.8 µM in the assay on MDA-MB-231, 23.5 µM in the assay on HCT-116 and 41.9 µM in the assay on SNU-638.
The matching figures for `CCCCS(=O)(=O)Nc1cc(-c2ccc3c(c2)N(CCCn2ccnc2)C(=O)CO3)cnc1OC`: 40.4 µM, 32.9 µM and 32.7 µM.
On the same counts, the results for `CCCCS(=O)(=O)Nc1cc(-c2ccc3c(c2)N(CCCn2cccn2)C(=O)CO3)cnc1OC` are 37.9 µM, 33.6 µM and 36.2 µM.
With `CCOC(=O)CN1CCN(C2=Nc3cc(-c4cnc(OC)c(NS(=O)(=O)c5ccc(F)cc5F)c4)ccc3OC2)CC1`, the IC50 in the assay with MDA-MB-231 amounted to 17.2 µM; with HCT-116, 14.5 µM; with SNU-638, 21.4 µM.
As to `COc1ncc(-c2ccc3c(c2)N(Cc2ccc(F)cc2)C(=O)CO3)cc1NS(=O)(=O)c1ccc(F)cc1F`, the IC50 with MDA-MB-231 turned out to be 4.98 µM; in the assay with HCT-116, 1.24 µM; in the assay with SNU-638, 7.84 µM.
On the same counts, the results for `COc1ncc(-c2ccc3c(c2)N(CCCn2ccccc2=O)C(=O)CO3)cc1NS(=O)(=O)c1ccc(F)cc1F` are 12.4 µM, 4.23 µM and 6.76 µM.
On to `COc1ncc(-c2ccc3c(c2)N(Cc2ccncc2)C(=O)CO3)cc1NS(=O)(=O)c1ccc(F)cc1F`, for which the values for the IC50 in the assay with MDA-MB-231, in the assay on HCT-116 and in the assay with SNU-638 were 5.49 µM, 2.22 µM and 6.96 µM, respectively.
The matching figures for `CCCCS(=O)(=O)Nc1cc(-c2ccc3c(c2)N(Cc2ccncc2)C(=O)CO3)cnc1OC`: 37.9 µM, 41.4 µM and 46.5 µM.
The matching figures for `CCCCS(=O)(=O)Nc1cc(-c2ccc3c(c2)N(CCCn2ccccc2=O)C(=O)CO3)cnc1OC`: 47.9 µM, 42.6 µM and 44.3 µM.
Take `CCCCS(=O)(=O)Nc1cc(-c2ccc3c(c2)N(CCCN(C)C)C(=O)CO3)cnc1OC`: the IC50 with MDA-MB-231 came out at 9.35 µM; in the assay on HCT-116, 8.43 µM; in the assay on SNU-638, 8.97 µM.
